# Screening data (PubChem)
# Compounds with a hit are over-represented: about 0.73% of the library has one in this group of screens.
# Tn6 DDE FP: inhibitors of Tn6 peptide binding to fibrin DD(E), primary screen, biochemical, fluorescence polarization, human fibrin, Tn6 probe; inhibition, % at 8.3 µM; Fibrinogen beta chain (Homo sapiens), P02675; 0.21% of 370,000 active; Fibrin DD(E) TRITC-Tn6 fluorescence polarization displacement;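 active = inhibition above a per-campaign cutoff: mean of compounds within control limits plus 3 SD, cut at about 15% in these data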;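 also: 0% = median of all compound wells on the plate and 100% = blocking peptide control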
# Target sequence (P02675 whole entry, looked up): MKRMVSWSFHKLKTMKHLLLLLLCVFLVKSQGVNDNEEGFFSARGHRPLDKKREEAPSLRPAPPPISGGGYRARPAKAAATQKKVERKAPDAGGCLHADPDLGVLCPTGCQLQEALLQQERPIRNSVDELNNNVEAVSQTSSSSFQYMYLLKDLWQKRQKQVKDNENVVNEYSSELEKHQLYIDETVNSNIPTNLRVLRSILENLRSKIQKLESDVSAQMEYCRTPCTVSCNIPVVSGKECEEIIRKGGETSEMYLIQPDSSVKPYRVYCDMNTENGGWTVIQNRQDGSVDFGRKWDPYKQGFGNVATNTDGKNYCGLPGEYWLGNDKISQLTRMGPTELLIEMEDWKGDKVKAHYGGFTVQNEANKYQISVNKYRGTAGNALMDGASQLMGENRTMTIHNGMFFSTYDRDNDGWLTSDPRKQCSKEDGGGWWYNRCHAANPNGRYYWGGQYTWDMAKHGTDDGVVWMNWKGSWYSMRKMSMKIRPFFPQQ
# DDE Tn7 FP inh: inhibitors of Tn7 peptide binding to fibrin DD(E), primary screen, biochemical, fluorescence polarization, human fibrin, Tn7 probe | Fibrinogen beta chain (Homo sapiens), P02675 | FP displacement of FITC-Tn7 peptide from fibrin DD(E); 0% = median of compound wells per plate | inhibition, % at 8.3 µM | 0.13% of 370,000 active | AID 720508, 2013;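 active = inhibition above the mean of compounds falling within the control limits plus 3 SD of them, cut at about 14% in these data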;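 also: 0% = plate median of compound wells and 100% = 10 µM Aha-Tn7 peptide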
#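 Assay system: human fibrin DD(E). Input: DD(E) 2 µM final. Medium: Tris buffer with calcium and detergent, pH 7.8. Compound dosing: single point at 8.3 µM. Timing: 10 min plus 3 h, room temperature. Technique: fluorescence polarization of the labelled Tn7 tracer. Read-out: percent inhibition. Replicates: singlicate testing.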
# Cardiac RTF inh: cardiac RTF calcium sensitivity inhibitors, primary screen, biochemical, IANBD-TnC fluorescence, EC70 calcium; Troponin I, cardiac muscle (Homo sapiens) + Troponin T, cardiac muscle (Homo sapiens) + …; IANBD-labeled cardiac RTF, Ca2+ fluorescence; inhibition, % at 7.15 µM; 0.12% of 340,000 active; AID 493244, 2011;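 active = inhibition above the mean inhibition of all tested compounds plus 3 SD, cut at about 17% in these data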;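 also: assay run at fixed EC70 calcium of 1.6 mM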
# Keap1 Nrf2 FP: Keap1-Nrf2 protein-protein interaction inhibitors, primary screen, biochemical, fluorescence polarization, single point. Kelch-like ECH-associated protein 1 (Homo sapiens), Q14145. Keap1 Kelch-Nrf2 peptide fluorescence polarization, 1536-well. inhibition, % at 9.4 µM. 0.15% of 340,000 active. AID 504523, 2011; in the data active = inhibition above about 12%;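 also: human Keap1 Kelch domain with fluorescein labeled Nrf2 9mer peptide probe; 0% = neutral control wells and 100% = peptide positive control; higher means more block of Keap1 binding to Nrf2 peptide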
# C-LANA FP: inhibitors of KSHV C-LANA binding to DNA, primary screen, biochemical, fluorescence polarization, FAM-LBS DNA, MBP-C-LANA, single point; 0.078% of 340,000 active; Kaposi's sarcoma herpesvirus LANA C-terminal domain (residues 932-1162) DNA binding; AID 504423, 2011; inhibition, % at 9 µM;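 active = highest replicate inhibition at or above 60% at 9 µM, even if other replicates fall short; inactive = all replicates below 60% inhibition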;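 also: 0% = neutral control wells and 100% = 4 µM acridine orange control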
# cardiac RTF act: cardiac RTF calcium sensitivity activators, primary screen, biochemical, IANBD-TnC fluorescence, EC20 calcium | activation, % at 7.2 µM | Troponin I, cardiac muscle (Homo sapiens) + Troponin T, cardiac muscle (Homo sapiens) + … | 0.24% of 340,000 active | IANBD-labeled TnC RTF fluorescence at EC20 calcium; 0% EC20 calcium, 100% full calcium;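 active = activation above the mean over all tested compounds plus 3 SD, cut at about 30% in these data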;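 also: rise in fluorescence read as greater calcium sensitivity of cardiac thin filaments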
# Active calls of the source: *; i = inactive; x = not tested or not shown; + = active, no number.
SMILES,Tn6 DDE FP,DDE Tn7 FP inh,Cardiac RTF inh,Keap1 Nrf2 FP,C-LANA FP,cardiac RTF act
CCOC(=O)c1ccc(NC(=O)OC[C@@H]2CSCCS(=O)(=O)N2)cc1,2,7,x,x,x,x
COc1ccc(-n2c(C)cc(/C=C3\SC(=S)N(Cc4ccco4)C3=O)c2C)cc1,-4,1,-27,-5,3,31*
CCOC(=O)/C(=C/C=C1\Sc2cc(C)c(C)cc2N1CC)C(C)=O,4,-25,-209,-21,-19,160*
CC(=O)N1C(=O)C(=C2C=C(C)OC(C)=C2)c2ccccc21,7,-5,-24,2,12,66*
O=C(CCN1C(=O)/C(=C/c2ccccc2)SC1=S)NNC(=O)c1cccnc1,4,0,-43,5,-1,35*
CN(C)c1ccc(/C=C(\C#N)C(=O)c2ccccc2)cc1,0,-10,-106,-11,6,80*
CCOc1ccc(C2OC34CCCCC3C(C#N)(C#N)C2(C#N)C(=N)O4)cc1OC (centres undefined),x,x,-35,19*,42,29
CCN(CC)S(=O)(=O)c1cccc(C(=O)N/N=C2\CC(=O)CC(C)(C)C2)c1,0,6,1,4,4,-1
CCOC(=O)/C(C#N)=C\c1ccc(N2CCN(C/C=C/c3ccccc3)CC2)cc1,-2,9,-70,-8,1,76*
CN(C)c1ccc(C(=O)NC2CCCCN(Cc3cccc(Cl)c3)C2=O)cc1 (centres undefined),-5,-1,x,x,x,x
CCN1CCN(c2c(/C=C3\SC(=S)N(Cc4ccco4)C3=O)c(C)c(C#N)c(=O)n2C)CC1,-8,-10,-85,-26,1,62*
O=C1NC(=S)S/C1=C/c1ccc(N2CCOCC2)o1,x,x,-5,-16,-14,34*
CC(C)OC(=O)CN1C(=O)S/C(=C/c2ccc(N3CCCCC3)o2)C1=O,3,2,-55,-5,-1,93*
[O-][n+]1c2ccccc2[n+]([O-])c2cc(O)ccc21,16*,-5,-8,-3,4,0
CC(=O)NCc1ccc(OCCCN2CCC(C(O)(c3ccccc3)c3ccccc3)CC2)cc1,-4,2,x,x,x,x
N#CC(C#N)=C1C=C2C=C(N3CCOCC3)CCC2CC1 (centres undefined),-3,-56,i,-102,-17,+
O=C(CSc1nc(-c2ccccc2)cc(=O)[nH]1)Nc1ccccc1F,0,-4,-5,-4,-1,-6
Cc1cc(C)n2nc3nc4c(cc3c2n1)CCCC4,8,2,-53,-2,2,31*
CCC(=O)/C=C1/Sc2ccccc2N1CC,-3,5,-3,2,3,-1
CC(=O)Nc1nc2n(n1)C(c1ccccc1)C=C(c1ccccc1)N2 (centres undefined),x,x,-21,1,15,4
COc1ccc(N=C2NC(=O)S/C2=C\c2ccc(N(C)C)cc2)cc1,-6,-9,-114,-5,3,174*
Cc1cccc(NC(=O)c2nc[nH]c2C(=O)N(C)CCO)c1,1,3,x,x,x,x
CN(C)S(=O)(=O)N1C(=O)c2ccccc2C1=O,-1,-5,-10,3,0,-2
CCC(=O)/C=C1/Sc2ccc(OC)cc2N1CC,-5,4,-2,-4,-2,-7
CCCCCCC1CC(=CN(C)C)C(=O)O1 (centres undefined),-5,8,x,x,x,x
SMILES,Tn6 DDE FP,DDE Tn7 FP inh,Cardiac RTF inh,Keap1 Nrf2 FP,C-LANA FP,cardiac RTF act
COC(=O)c1cc(-c2cccc3c2sc2ccccc23)c(=O)n2c1CCC2,2,3,x,x,x,x
CCc1ccc(-n2ncc(Cl)c(Oc3ccc(OC)cc3)c2=O)cc1,-1,-6,x,x,x,x
CC1=CC(C)C(C(=O)O)C(C(=O)N2CCN(C)CC2)C1 (centres undefined),7,-4,-6,-3,-1,-5
COc1ccc2c(CC(=O)Nc3nc(C)cs3)coc2c1,0,4,6,0,1,-2
COc1ccc(OC)c(/C=C2/Sc3ccccc3C2=O)c1,-5,-4,-60,-5,1,37*
O=S(=O)(c1ccc2nnn(O)c2c1)N1CCOCC1,-4,-2,1,-6,1,2
O=C1S/C(=C\c2ccc(N3CCOCC3)o2)C(=O)N1Cc1ccc(F)cc1,x,x,-40,-60,1,50*
Cc1ccc(N2C(=O)C3C(C2=O)C(C(=O)c2ccc(Cl)cc2)N2CCCC32)cc1 (centres undefined),12,-3,-5,-6,-1,-5
CC(C)(C)OC(=O)N1CCC[C@@H]1C(=O)N1CCC[C@@H]1C(=O)NCc1ccccc1,1,6,x,x,x,x
CS(=O)(=O)Nc1nc2n(n1)C(c1ccccc1)C=C(c1ccc(Br)cc1)N2 (centres undefined),x,x,-78,35*,74*,82*
COc1ccc(N/C=C2\C(=O)CCc3c2oc2cc(Cl)c(O)c(Cl)c32)cc1,-3,1,-28,-2,3,100*
CCOC(=O)Nc1ccc2c(c1)C(=NNC(=S)NC)c1ccccc1-2,2,15*,x,x,x,x
Nc1ccc(C(=O)Nc2ccc3c(O)cc(S(=O)(=O)O)cc3c2)cc1,-7,3,-7,-15,116*,3
O=C(O)Cc1c[nH]c2cccc(O)c12,-2,-6,15,-7,102*,-8
c1coc(-c2nc(-c3ccco3)c(-c3ccco3)nc2-c2ccco2)c1,-8,-1,107*,-3,6,-36
Cc1cc(O)c(CN(C)C)c2c1C(=O)/C(=C/c1ccco1)O2,-3,7,-35,-5,19,36*
c1ccc(Cc2nnc3n2CCCCC3)cc1,8,13,-13,3,-1,-4
C=CCN1C(=O)c2cccc3c(N4CCCCC4)ccc(c23)C1=O,-6,-5,-60,0,7,74*
COc1ccc2c(c1)nc(-c1cccc(Br)c1)c(=O)n2C(c1ccccn1)c1nc2ccccc2[nH]1 (centres undefined),-5,-7,x,x,x,x
Cc1ccccc1NC(=O)C1CCN(C2=NS(=O)(=O)c3ccccc32)CC1,-4,2,-5,1,61*,8
O=C1CCNc2ccc(-c3ccccc3)cc21,-5,5,-71,24*,84*,64*
